In general, inhibition refers to the share of the control response that was lost under treatment. A low value points to a response near the control. One may read the logP as the decadic logarithm of the partition coefficient of the neutral form, usually between octanol and water.

Series [1] concerns Staphylococcus aureus. Kind of series: Antibacterial activity against norA expressing Staphylococcus aureus K1902 by microdilution technique. In general terms: Dilution methods test growth across graded concentrations, often in twofold steps.
Series [2] relates to Staphylococcus aureus. Kind of series: Antibacterial activity against norA deficient Staphylococcus aureus K2378 by microdilution technique.
Series [3] relates to Staphylococcus aureus. Kind of series: microbe, parasite or virus in culture. As to conditions: ATCC 25923.
For series [4], the system named is Staphylococcus aureus. Put plainly: Antibacterial activity against wild type Staphylococcus aureus ATCC 25923 by microdilution technique. The class given is functional. The essentials: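 MICs determined in duplicate by broth microdilution following CLSI guidelines.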
The target in series [5] is T1, Quinolone resistance protein NorA (Staphylococcus aureus) (UniProt P0A0J7).
T1 sequence (whole entry): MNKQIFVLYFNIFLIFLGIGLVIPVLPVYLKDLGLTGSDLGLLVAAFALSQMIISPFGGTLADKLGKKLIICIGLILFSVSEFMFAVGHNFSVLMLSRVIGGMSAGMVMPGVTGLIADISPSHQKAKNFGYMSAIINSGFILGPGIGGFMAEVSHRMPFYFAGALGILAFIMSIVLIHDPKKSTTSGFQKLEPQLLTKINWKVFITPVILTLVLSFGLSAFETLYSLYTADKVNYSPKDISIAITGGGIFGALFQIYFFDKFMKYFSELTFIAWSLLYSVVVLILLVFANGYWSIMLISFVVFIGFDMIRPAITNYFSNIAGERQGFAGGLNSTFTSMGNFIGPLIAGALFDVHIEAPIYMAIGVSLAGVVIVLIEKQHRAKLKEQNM
Kind of series: Inhibition of NorA in Staphylococcus aureus ATCC 25923 assessed as fold reduction of ciprofloxacin MIC at 25 ug/mL by microdilution technique. The procedure, abridged: (§1)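 Ciprofloxacin MICs were measured in duplicate by broth microdilution following CLSI guidelines. They were determined alone and with scalar dilutions of freshly prepared test compound, which was added at the fixed concentration stated in the line. The result is the fold decrease in the ciprofloxacin MIC when compound is present.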

Series [6] has as its target T1, Quinolone resistance protein NorA (Staphylococcus aureus). Kind of series: Inhibition of NorA overexpressing Staphylococcus aureus K2378 assessed as fold reduction of ciprofloxacin MIC at 25 ug/mL by microdilution technique. The procedure, abridged:
as §1

For series [7] the target is unchanged. Put plainly: Inhibition of NorA pump-mediated ethidium bromide efflux in Staphylococcus aureus K1199B at 50 uM by fluorimetric analysis. The essentials: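 Loss of ethidium bromide from norA-overexpressing S. aureus SA-1199B measured fluorometrically with test agent at 50 µM. Run in duplicate; read-out is the mean total efflux over a 5 min time course.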

Series [8] deals with Staphylococcus aureus. Put plainly: Antibacterial activity against Staphylococcus aureus K1199B at 50 uM by microdilution technique. The class given is functional, organism-based.
Series [9] is described as follows: Lipophilicity, log P of the compound. The class given is physicochemical. As to conditions: octanol/water.
In series [10] the target is T1, Quinolone resistance protein NorA (Staphylococcus aureus). Put plainly: Inhibition of NorA deficient Staphylococcus aureus K1902 assessed as fold reduction of ciprofloxacin MIC at 25 ug/mL by microdilution technique.
For series [11] the target is unchanged. Put plainly: Inhibition of NorA overexpressing Staphylococcus aureus K2378 assessed as fold reduction of ciprofloxacin MIC at 6.25 ug/mL by microdilution technique. The essentials: as §1
The target is the same in series [12]. Kind of series: Inhibition of NorA overexpressing Staphylococcus aureus K2378 assessed as fold reduction of ciprofloxacin MIC at 12.5 ug/mL by microdilution technique. The procedure, abridged:
as §1

Series [13] has the same target. Kind of series: Inhibition of NorA deficient Staphylococcus aureus K1902 assessed as fold reduction of ciprofloxacin MIC at 12.5 ug/mL by microdilution technique.

Values after ≈ are worked out from the molar mass of the structure shown. Active and inactive are the calls of the source. The rule behind the calls is not given here. Where only a bound is given, the exact number is not on record here.

For `O=C(O)c1cn(C2CC2)c2cc(N3CCNCC3)c(F)cc2c1=O` [CIPROFLOXACIN], the MIC with Staphylococcus aureus [1] worked out at 0.12 µg/mL (≈ 0.362 µM); in the series with Staphylococcus aureus [2], 2 µg/mL (≈ 6.04 µM); in the series on Staphylococcus aureus [3], 0.5 µg/mL (≈ 1.51 µM).

In the series with Staphylococcus aureus [4], `COc1ccc(C2=Nc3cc(C(F)(F)F)ccc3SC2)cc1` displayed an MIC of 64 µg/mL (≈ 198 µM). Further, the fold change (FC) in [5] came to 2; in [6] it was 8.

Compound `c1ccc(C2=Nc3ccccc3SC2)cc1` came in with an MIC against Staphylococcus aureus [4] greater than 512 µg/mL. The same compound registered an inhibition in series [7] of 0%. The result in the series on Staphylococcus aureus [8] was inactive. In series [9], this compound registered a logP of 3. The fold change (FC) in [5] is 8.

The compound `CCCOc1ccc(C2=Nc3ccccc3SC2)cc1` displayed an MIC in the series with Staphylococcus aureus [4] of 128 µg/mL (≈ 452 µM). This compound also had an inhibition in series [7] of 84.7%. Besides, the outcome with Staphylococcus aureus [8] was inactive. The compound also registered a logP in series [9] of 4. Further, the figures for the fold change (FC) in series [5] and in series [6] were greater than 8 and 4, respectively.

The compound `O=S1(=O)C=C(c2ccc(Cl)cc2)Nc2ccccc21` registered an MIC with Staphylococcus aureus [4] of 128 µg/mL (≈ 439 µM). In addition, the fold change (FC) in series [5] was determined as 4; in [6] it was 2.

For `COC(=O)[C@H]1[C@H]2C[C@@H]3c4[nH]c5cc(OC)ccc5c4CCN3C[C@H]2C[C@@H](OC(=O)c2cc(OC)c(OC)c(OC)c2)[C@@H]1OC` [RESERPINE], the MIC against Staphylococcus aureus [4] came to 128 µg/mL (≈ 210 µM). For the same compound, in [9], the logP came out at 4. The fold change (FC) in series [5] was 2; in [6], 4; in series [10], 2.

Compound `CC(C)CCOc1ccc(C2=Nc3ccccc3SC2)cc1` yielded an MIC in the series on Staphylococcus aureus [4] greater than 128 µg/mL. Besides, in series [7], the inhibition was 16.9%. Also, the outcome in the series with Staphylococcus aureus [8] was inactive. The values for the fold change (FC) in [5] and in series [6] were 4 and 2, respectively.

In the series with Staphylococcus aureus [4], `FC(F)(F)c1ccc2c(c1)N=C(c1ccccc1)CS2` registered an MIC of 32 µg/mL (≈ 109 µM). Also, the inhibition in series [7] came out at 8.4%. Moreover, the result in the series on Staphylococcus aureus [8] was inactive. Moreover, the fold change (FC) in series [5] amounted to 2; in series [11], 4; in series [12], 16; in series [6], 16.

Regarding `O=S1(=O)C=C(c2ccccc2)Nc2ccccc21`, the MIC against Staphylococcus aureus [4] was 128 µg/mL (≈ 497 µM). The fold change (FC) in series [5] and in series [6] was 2 throughout.

Consider `COc1ccc(C2=Nc3ccccc3SC2)cc1OC`, for which the MIC in the series on Staphylococcus aureus [4] came out at 128 µg/mL (≈ 449 µM). The inhibition in [7] was determined as 22.8%. The outcome in the series with Staphylococcus aureus [8] was inactive. In addition, the fold change (FC) in [5] was determined as 4; in [11], 2; in series [12], 4; in series [6], 16; in series [10], 2.

Compound `COc1ccc(C2CSc3ccccc3N2)cc1` (configuration not stated) showed an MIC with Staphylococcus aureus [4] greater than 128 µg/mL. Also, in [7], the inhibition worked out at 10.4%. Moreover, the outcome with Staphylococcus aureus [8] was inactive. In addition, the fold change (FC) stood at 2 in series [5], 4 in [11], 4 in series [12] and 8 in [6].

As for `CCCOc1ccc(C2=CSc3ccccc3N2C)cc1`, the MIC in the series with Staphylococcus aureus [4] was greater than 512 µg/mL. The inhibition in series [7] was 0%. Besides, in the series on Staphylococcus aureus [8], the outcome was inactive. Also, in series [6], the fold change (FC) came out at 4.

As to `CN(C)CCCN1c2ccccc2Sc2ccc(Cl)cc21` [CHLORPROMAZINE], the MIC against Staphylococcus aureus [4] is 128 µg/mL (≈ 401 µM). The same compound had an inhibition in [7] of 81%. For the same compound, the logP in [9] was 5.2. Besides, the fold change (FC) in series [6] was 8; in series [10], greater than 4.

In the case of `O=[N+]([O-])c1ccc(C2=Nc3ccccc3SC2)cc1`, the MIC in the series on Staphylococcus aureus [4] is greater than 128 µg/mL. This compound had an inhibition in series [7] of 19.6%. The result in the series with Staphylococcus aureus [8] was inactive. The fold change (FC) in [5] and in series [6] was 2 throughout.

As for `Cc1ccc(C2=Nc3ccccc3SC2)cc1`, the MIC in the series on Staphylococcus aureus [4] was 64 µg/mL (≈ 267 µM). Besides, the fold change (FC) in series [5] is 4; in series [10], 8.

As for `Fc1ccc(C2=Nc3ccccc3SC2)cc1`, the MIC with Staphylococcus aureus [4] amounted to 64 µg/mL (≈ 263 µM). Besides, in series [7], the inhibition came out at 0%. In addition, the outcome in the series on Staphylococcus aureus [8] was inactive. This compound also returned a logP in series [9] of 3.2. The fold change (FC) came to 4 in series [5]; 2 in [11]; 2 in [12]; 16 in series [6]; 2 in [10].

Turning to `COc1ccccc1C1=Nc2ccccc2SC1`, the MIC against Staphylococcus aureus [4] came to 64 µg/mL (≈ 251 µM). The inhibition in [7] worked out at 0%. In the series on Staphylococcus aureus [8], the result was inactive. The compound also came in with a logP in [9] of 2.9. Besides, the fold change (FC) stood at 4 in [5] and 8 in series [6].

Turning to `CSc1ccc(C2CSc3ccccc3N2)cc1` (configuration not stated), in the series with Staphylococcus aureus [4], the MIC was greater than 128 µg/mL. The same compound yielded an inhibition in series [7] of 28.2%. Further, the outcome in the series with Staphylococcus aureus [8] was inactive. Besides, the logP in series [9] was found to be 4.5. Also, the fold change (FC) in series [5] was greater than 8; in [11], 8; in series [12] it was 8; in series [6], 16.

As to `COc1cc(C2=Nc3ccccc3SC2)cc(OC)c1OC`, the MIC in the series with Staphylococcus aureus [4] was 32 µg/mL (≈ 101 µM). For the same compound, the inhibition in series [7] was found to be 23.6%. The result with Staphylococcus aureus [8] was inactive. In addition, the fold change (FC) stood at 4 in [5], 2 in [11], 4 in series [12] and 16 in series [6].

`COc1ccc(C2=Nc3ccccc3SC2)cc1` gave an MIC in the series on Staphylococcus aureus [4] greater than 512 µg/mL. For the same compound, the inhibition in series [7] amounted to 19.5%. Moreover, in the series on Staphylococcus aureus [8], the result was inactive. Moreover, in [9], the logP was determined as 3.1. For the same compound, the fold change (FC) in series [5] was greater than 8; in series [11], 2; in series [12], 4; in [6], 16.

`O=[N+]([O-])c1ccc(C2=Nc3cc(C(F)(F)F)ccc3SC2)cc1` gave an MIC with Staphylococcus aureus [4] of 32 µg/mL (≈ 94.6 µM). In addition, the inhibition in [7] was found to be 69.7%. Moreover, the outcome with Staphylococcus aureus [8] was inactive. The logP in series [9] amounted to 3.9. In addition, the fold change (FC) is greater than 8 in [5]; 8 in [11]; 16 in series [12]; greater than 32 in series [6]; 2 in [10]; 2 in [13].

Consider `Clc1ccc(C2=Nc3ccccc3SC2)cc1`, for which, in the series on Staphylococcus aureus [4], the MIC came out at 64 µg/mL (≈ 246 µM). Further, the fold change (FC) in series [5], in [6] and in [10] was 4 in each case.

Consider `COc1cccc(C2=Nc3ccccc3SC2)c1`, for which the MIC in the series on Staphylococcus aureus [4] was found to be 64 µg/mL (≈ 251 µM). For the same compound, the fold change (FC) in series [5] stood at 4; in series [6], 8.

Values taken from ChEMBL document CHEMBL1155078, “From phenothiazine to 3-phenyl-1,4-benzothiazine derivatives as inhibitors of the Staphylococcus aureus NorA multidrug efflux pump” (J Med Chem, 2008).
